According to ChEMBL document CHEMBL1145480, “Horizontal gene transfer of ftsI, encoding penicillin-binding protein 3, in Haemophilus influenzae” (2007):
Values after ≈ are worked out from the molar mass of the structure shown.

Legend:
Type in all cases: functional
Haemophilus influenzae [1] = experiment: Antibacterial activity against Haemophilus influenzae MSC06647 by broth microdilution method
Outline: (§1)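 MICs were determined by broth dilution following CLSI guidelines (approved standard M7-A7). The agents were rifampin, cefdinir and fosfomycin. Strains were routinely grown on chocolate II agar or in brain heart infusion broth with 2% defibrinated, lysed horse blood plus 15 μg/ml β-NAD+.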

Haemophilus influenzae [2] = experiment: Antibacterial activity against rifampin and cefdinir-resistant Haemophilus influenzae RdRIF/MSC06651 mutant by broth microdilution method; outline: as §1
Haemophilus influenzae [3] = experiment: Antibacterial activity against Haemophilus influenzae Rd by broth microdilution method; outline: as §1
Haemophilus influenzae [4] = experiment: Antibacterial activity against rifampin-resistant Haemophilus influenzae RdRIF by broth microdilution method; outline: as §1
Haemophilus influenzae [5] = experiment: Antibacterial activity against rifampin and cefdinir-resistant Haemophilus influenzae RdRIF/MSC06663 mutant by broth microdilution method; outline: as §1
Haemophilus influenzae [6] = experiment: Antibacterial activity against Haemophilus influenzae MSC06663 by broth microdilution method; outline: as §1
Haemophilus influenzae [7] = experiment: Antibacterial activity against rifampin and cefdinir-resistant Haemophilus influenzae RdRIF/MSC06647 mutant by broth microdilution method; outline: as §1
Haemophilus influenzae [8] = experiment: Antibacterial activity against Haemophilus influenzae MSC06651 by broth microdilution method; outline: as §1
Haemophilus influenzae [9] = experiment: Antibacterial activity against Haemophilus influenzae MSC01855 by broth microdilution method; outline: as §1
[10] = tested on: Haemophilus paraphrohaemolyticus; experiment: Antibacterial activity against Haemophilus paraphrohaemolyticus ATCC 29237 by broth microdilution method
Haemophilus influenzae [11] = experiment: Antibacterial activity against Haemophilus influenzae MSC01363 by broth microdilution method; outline: as §1
[12] = tested on: Aggregatibacter aphrophilus; experiment: Antibacterial activity against Haemophilus aphrophilus ATCC 33389 by broth microdilution method
Haemophilus influenzae [13] = experiment: Antibacterial activity against Haemophilus influenzae MSC02104 by broth microdilution method
Aggregatibacter segnis = experiment: Antibacterial activity against Haemophilus segnis ATCC 33393 by broth microdilution method
[14] = tested on: Haemophilus parainfluenzae; experiment: Antibacterial activity against Haemophilus parainfluenzae ATCC 33392 by broth microdilution method
Haemophilus influenzae [15] = experiment: Antibacterial activity against Haemophilus influenzae MSC07169 by broth microdilution method; outline: as §1
Haemophilus influenzae [16] = experiment: Antibacterial activity against Haemophilus influenzae MSC07771 by broth microdilution method; outline: as §1
Haemophilus influenzae [17] = experiment: Antibacterial activity against Haemophilus influenzae MSC07237 by broth microdilution method; outline: as §1
Haemophilus influenzae [18] = experiment: Antibacterial activity against Haemophilus influenzae MSC01869 by broth microdilution method; outline: as §1
[19] = tested on: Aggregatibacter aphrophilus; experiment: Antibacterial activity against Haemophilus paraphrophilus ATCC 29241 by broth microdilution method
[20] = tested on: Haemophilus parahaemolyticus; experiment: Antibacterial activity against Haemophilus parahaemolyticus ATCC 10014 by broth microdilution method
Haemophilus influenzae [21] = experiment: Antibacterial activity against Haemophilus influenzae MSC02022 by broth microdilution method; outline: as §1
Haemophilus influenzae [22] = experiment: Antibacterial activity against Haemophilus influenzae MSC01400 by broth microdilution method; outline: as §1
Haemophilus influenzae [23] = experiment: Antibacterial activity against Haemophilus influenzae MSC01432 by broth microdilution method; outline: as §1
Haemophilus influenzae [24] = experiment: Antibacterial activity against Haemophilus influenzae MSC02070 by broth microdilution method; outline: as §1
Haemophilus influenzae [25] = experiment: Antibacterial activity against Haemophilus influenzae MSC02149 by broth microdilution method; outline: as §1
Haemophilus haemolyticus [26] = experiment: Antibacterial activity against Haemophilus haemolyticus MSC07286 by broth microdilution method
Haemophilus haemolyticus [27] = experiment: Antibacterial activity against Haemophilus haemolyticus ATCC 33390 by broth microdilution method

Structure (SMILES)	MIC (Haemophilus influenzae [1]) [µg/mL]	MIC (Haemophilus influenzae [2]) [µg/mL]	MIC (Haemophilus influenzae [3]) [µg/mL]	MIC (Haemophilus influenzae [4]) [µg/mL]	MIC (Haemophilus influenzae [5]) [µg/mL]	MIC (Haemophilus influenzae [6]) [µg/mL]	MIC (Haemophilus influenzae [7]) [µg/mL]	MIC (Haemophilus influenzae [8]) [µg/mL]	MIC (Haemophilus influenzae [9]) [µg/mL]	MIC [10] [µg/mL]	MIC (Haemophilus influenzae [11]) [µg/mL]	MIC [12] [µg/mL]	MIC (Haemophilus influenzae [13]) [µg/mL]	MIC (Aggregatibacter segnis) [µg/mL]	MIC [14] [µg/mL]	MIC (Haemophilus influenzae [15]) [µg/mL]	MIC (Haemophilus influenzae [16]) [µg/mL]	MIC (Haemophilus influenzae [17]) [µg/mL]	MIC (Haemophilus influenzae [18]) [µg/mL]	MIC [19] [µg/mL]	also measured
CO[C@H]1/C=C/O[C@@]2(C)Oc3c(C)c(O)c4c(O)c(c(/C=N/N5CCN(C)CC5)c(O)c4c3C2=O)NC(=O)/C(C)=C\C=C\[C@H](C)[C@H](O)[C@@H](C)[C@@H](O)[C@@H](C)[C@H](OC(C)=O)[C@@H]1C [RIFAMPIN]	0.25 (≈ 0.304 µM)	> 128	0.5 (≈ 0.608 µM)	> 128	> 128	0.5 (≈ 0.608 µM)	> 128	0.5 (≈ 0.608 µM)	–	–	–	–	–	–	–	–	–	–	–	–	–
CC1(C)S[C@@H]2[C@H](NC(=O)[C@H](N)c3ccccc3)C(=O)N2[C@H]1C(=O)O [AMPICILLIN]	2 (≈ 5.72 µM)	–	–	0.25 (≈ 0.715 µM)	–	1 (≈ 2.86 µM)	–	2 (≈ 5.72 µM)	4 (≈ 11.4 µM)	0.25 (≈ 0.715 µM)	2 (≈ 5.72 µM)	0.5 (≈ 1.43 µM)	> 64	0.5 (≈ 1.43 µM)	0.5 (≈ 1.43 µM)	1 (≈ 2.86 µM)	2 (≈ 5.72 µM)	4 (≈ 11.4 µM)	> 64	0.25 (≈ 0.715 µM)	MIC [20]: 0.25 µg/mL (≈ 0.715 µM); MIC (Haemophilus influenzae [21]): 1 µg/mL (≈ 2.86 µM); MIC (Haemophilus influenzae [22]): 8 µg/mL (≈ 22.9 µM); MIC (Haemophilus influenzae [23]): 1 µg/mL (≈ 2.86 µM); MIC (Haemophilus influenzae [24]): 8 µg/mL (≈ 22.9 µM); MIC (Haemophilus influenzae [25]): 8 µg/mL (≈ 22.9 µM); MIC (Haemophilus haemolyticus [26]): 2 µg/mL (≈ 5.72 µM); MIC (Haemophilus haemolyticus [27]): 0.5 µg/mL (≈ 1.43 µM)
C=CC1=C(C(=O)O)N2C(=O)[C@@H](NC(=O)/C(=N\O)c3csc(N)n3)[C@H]2SC1 [CEFDINIR]	1 (≈ 2.53 µM)	8 (≈ 20.2 µM)	0.25 (≈ 0.632 µM)	0.25 (≈ 0.632 µM)	8 (≈ 20.2 µM)	2 (≈ 5.06 µM)	2 (≈ 5.06 µM)	8 (≈ 20.2 µM)	8 (≈ 20.2 µM)	0.016 (≈ 0.0405 µM)	1 (≈ 2.53 µM)	0.12 (≈ 0.303 µM)	16 (≈ 40.5 µM)	0.06 (≈ 0.152 µM)	0.12 (≈ 0.303 µM)	1 (≈ 2.53 µM)	1 (≈ 2.53 µM)	16 (≈ 40.5 µM)	8 (≈ 20.2 µM)	0.06 (≈ 0.152 µM)	MIC [20]: 0.016 µg/mL (≈ 0.0405 µM); MIC (Haemophilus influenzae [21]): 2 µg/mL (≈ 5.06 µM); MIC (Haemophilus influenzae [22]): 8 µg/mL (≈ 20.2 µM); MIC (Haemophilus influenzae [23]): 2 µg/mL (≈ 5.06 µM); MIC (Haemophilus influenzae [24]): 8 µg/mL (≈ 20.2 µM); MIC (Haemophilus influenzae [25]): 16 µg/mL (≈ 40.5 µM); MIC (Haemophilus haemolyticus [26]): 2 µg/mL (≈ 5.06 µM); MIC (Haemophilus haemolyticus [27]): 0.12 µg/mL (≈ 0.303 µM)
C[C@@H]1O[C@@H]1P(=O)(O)O [FOSFOMYCIN]	0.12 (≈ 0.869 µM)	1 (≈ 7.24 µM)	2 (≈ 14.5 µM)	2 (≈ 14.5 µM)	2 (≈ 14.5 µM)	0.06 (≈ 0.435 µM)	2 (≈ 14.5 µM)	256 (≈ 1850 µM)	–	–	–	–	–	–	–	–	–	–	–	–	–
